# Assay outcomes: PubChem, several laboratories
# MEKK2 mut-MEK5 = signal of MEK5 binding to mutant human MEKK2 PB1 domain. hit rate 0.35% among 290,000. AID 1530. bead flow cytometry, Alexa488-MEK5 binding to MEKK2 mutant. percent response, % at 10 µM; in the data active = percent response above about 24%, passing the limit was not always enough
# PREPL inh = inhibits the human prolyl oligopeptidase-like enzyme. inhibition, % at 5.96 µM. hit rate 0.68% among 320,000. Q4J6C6. recombinant PREPL, fluorescence polarization activity-based probe. AID 2751; in the data active = inhibition above about 43%;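 note: 0% = enzyme with DMSO and 100% = wells lacking enzyme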
# MEKK2 WT-MEK5 = raises or lowers MEK5 binding to wildtype human MEKK2 PB1 domain. Q9Y2U5. bead flow cytometry, Alexa488-MEK5 binding to MEKK2 WT; actives lie on both sides. binding response (% of control), % at 10 µM. hit rate 1.1% among 290,000. AID 1531; in the data active = binding response below about 67% or above about 130%
# MEKK3 PB1 HTS = MEKK3-MEK5 PB1 interaction, increase or decrease; Q99759; bead-based flow cytometry, Alexa488-MEK5 binding to MEKK3; actives lie on both sides; 0 = blocked by unlabeled MEK5, 100 = vehicle; binding response (% of control), % at 10 µM; hit rate 1.4% among 290,000; AID 1529;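 active = binding response more than 3 SD above or below the average of its plate-row segment, actives on both sides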;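 note: Alexa488 bead fluorescence after subtracting the streptavidin-only scavenger bead signal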
# UBC13 polyUb = blocks human UBC13 polyubiquitin chain formation; P61088; TR-FRET; inhibition, % at 20 µM; hit rate 0.47% among 330,000; AID 485273; in the data active = inhibition above about 45%, passing the limit was not always enough
# Apaf1 inhib = blocks human Apaf-1 apoptosome activity. O14727. reconstituted apoptosome caspase-3 activity, DEVD-Rh110 fluorescence. inhibition, % at 20 µM. hit rate 0.71% among 330,000. AID 489030; active = inhibition of at least 40% at 20 µM;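 note: plate controls were DMSO wells for no effect and DEVD-CHO caspase inhibitor wells for full effect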
# Target sequence (O14727 whole entry, looked up): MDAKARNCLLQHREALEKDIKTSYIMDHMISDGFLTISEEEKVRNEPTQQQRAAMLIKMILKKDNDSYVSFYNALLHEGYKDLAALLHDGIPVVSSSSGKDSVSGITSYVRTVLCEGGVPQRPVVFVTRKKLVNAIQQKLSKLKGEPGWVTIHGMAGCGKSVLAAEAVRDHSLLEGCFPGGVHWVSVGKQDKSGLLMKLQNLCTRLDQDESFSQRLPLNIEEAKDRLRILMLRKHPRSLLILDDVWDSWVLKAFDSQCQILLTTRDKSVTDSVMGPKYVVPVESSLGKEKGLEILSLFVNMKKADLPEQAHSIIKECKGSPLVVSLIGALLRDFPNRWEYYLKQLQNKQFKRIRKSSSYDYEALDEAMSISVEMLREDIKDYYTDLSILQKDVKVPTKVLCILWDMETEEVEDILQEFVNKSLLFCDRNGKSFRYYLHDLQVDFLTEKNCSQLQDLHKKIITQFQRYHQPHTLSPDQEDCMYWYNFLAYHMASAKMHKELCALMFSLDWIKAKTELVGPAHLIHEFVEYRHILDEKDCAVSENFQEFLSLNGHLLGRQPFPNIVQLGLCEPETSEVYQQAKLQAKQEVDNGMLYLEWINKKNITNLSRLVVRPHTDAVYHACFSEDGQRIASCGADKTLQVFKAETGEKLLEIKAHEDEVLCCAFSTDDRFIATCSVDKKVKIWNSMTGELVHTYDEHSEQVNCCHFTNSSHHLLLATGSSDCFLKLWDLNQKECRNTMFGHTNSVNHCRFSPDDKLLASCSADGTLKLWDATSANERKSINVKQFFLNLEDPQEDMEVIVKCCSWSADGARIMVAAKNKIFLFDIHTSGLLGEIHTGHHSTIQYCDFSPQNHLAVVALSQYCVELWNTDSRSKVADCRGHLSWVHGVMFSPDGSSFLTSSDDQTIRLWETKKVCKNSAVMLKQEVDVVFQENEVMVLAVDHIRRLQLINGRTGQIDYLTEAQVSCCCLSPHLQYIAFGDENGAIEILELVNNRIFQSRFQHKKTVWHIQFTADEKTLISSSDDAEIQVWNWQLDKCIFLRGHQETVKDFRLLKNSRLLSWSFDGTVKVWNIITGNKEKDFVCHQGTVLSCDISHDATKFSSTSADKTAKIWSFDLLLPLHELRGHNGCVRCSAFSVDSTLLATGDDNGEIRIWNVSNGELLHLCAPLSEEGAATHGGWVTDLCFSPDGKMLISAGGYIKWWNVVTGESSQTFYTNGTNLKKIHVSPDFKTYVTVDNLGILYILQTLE
#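 Material: reconstituted apoptosome with Apaf-1, cytochrome c, caspase-9, procaspase-3, dATP; medium: pH 7.5 Hepes buffer with CHAPS, BSA, DTT; also added: cytochrome c and DEVD-Rh110 substrate; timing: 30 min plus 50 min, RT; signal: Rh110 fluorescence intensity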
# MEKK2wt confirm = raises or lowers MEK5 binding to wildtype human MEKK2, retest. shares compounds with MEKK3 PB1 HTS. bead flow cytometry, Alexa488-MEK5 binding to MEKK2 WT; actives lie on both sides. binding response (% of control), % at 10 µM. hit rate 2.4% among 5,900; in the data active = binding response below about 16% or above about 210%; inactive = in between
# MEKK2mut-MEK5 = signal of MEK5 binding to mutant human MEKK2, retest; shares compounds with MEKK3 PB1 HTS; bead flow cytometry, Alexa488-MEK5 binding to MEKK2 mutant; percent response, % at 10 µM; hit rate 2% among 5,900; AID 1893; in the data active = percent response mostly above about 71%, no sharp cut-off; inactive = mostly below about 38%;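 note: higher means compound restores mutant binding toward wildtype level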
# MEKK3 confirm = confirmation of inhibitors of MEK5 binding to human MEKK3 | shares compounds with MEKK3 PB1 HTS | hit rate 1.8% among 5,900 | binding response (% of control), % at 10 µM | bead flow cytometry, Alexa488-MEK5 binding to MEKK3; active compounds read low | AID 1894;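 active = binding response below 72% of control, or above a set upper limit, though filed actives all read lower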;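 note: 100% = DMSO only wells and 0% = binding blocked by excess unlabeled MEK5; lower values mean stronger disruption of MEK5 binding to MEKK3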
# An asterisk follows results filed as active; ? = inconclusive; . = no result given; [ ] = another dose, or the depositor's remark. Only some compounds are listed: those with a hit (about 3.1% of all), similar ones and a draw of the others.
SMILES,MEKK2 mut-MEK5,PREPL inh,MEKK2 WT-MEK5,MEKK3 PB1 HTS,UBC13 polyUb,Apaf1 inhib,MEKK2wt confirm,MEKK2mut-MEK5,MEKK3 confirm
COC(=O)c1[nH]c2cccc(OC)c2c1NC(=O)CN1CCN(c2cccc(OC)c2)C(C)C1 (centres undefined),9,11,102,100,9,14,.,.,.
Nc1ccc(-c2ccc(N)c(C(=O)O)c2)cc1C(=O)O,-12,4,46*[inhibitor],44*[inhibitor],-9,5,102,-3,102
CCN1CCN(C(=O)c2cc(-c3ccc(Cl)s3)nc3ccccc23)CC1,-1,.,100,96,25,13,.,.,.
O=C(CN1C(=O)C(=O)N(CCC2=CCCCC2)C1=O)Nc1ccc(F)cc1F,.,5,.,.,9,-1,.,.,.
OCCCCNCc1cc(Br)ccc1OCc1ccccc1F,24,-39,148*,103,3,-14,157,32,109
CC1(C)CC2(CCCN(C(=S)Nc3ccccc3)C2)CCO1 (centres undefined),24,-6,121,128*,2,-8,103,-5,104
Cc1occc1-c1nnc(SCC(=O)c2c[nH]c3ccccc23)n1C,2,21,102,106,2,13,.,.,.
Cc1nn(CCC(N)=S)c2nc(-c3cccs3)cc(C(F)(F)F)c12,0,-1,104,151*,9,28,105,8,104
CCC(C)(C)c1ccc(OCCCC[n+]2cccc(C)c2)c(C(C)(C)CC)c1,44,.,191*,107,.,.,192,81*,111
CCC1C(=O)N=C(SCC(=O)Nc2cccc3ccccc23)NC1=O (centres undefined),-5,3,95,96,0,-19,.,.,.
COc1cc(CCCN2C(=S)NC[C@@H]2Cc2ccccc2)cc(OC)c1OC,2,-25,0.0*[inhibitor],1.0*[inhibitor],9,2,102,0,104
O=C(Nc1cccc(CNCCc2c[nH]c3ccccc23)c1)c1ccccc1Cl,32*,-23,150*,110,12,21,133,11,103
CCOc1ccc(NC(=O)CN(C)C(=O)c2cc3c(s2)CCCCC3)cc1OCC,.,8,.,.,4,24,.,.,.
CC(C)(C)n1ncc2c(=O)n(Cc3ccc(Cl)cc3Cl)cnc21,-69,11,2.0*[inhibitor],2.0*[inhibitor],11,26,105,-1,105
Oc1cccc(NC(=S)N=Nc2c(O)[nH]c3ccccc23)c1,0,13,87,102,?,-26,.,.,.
CN(C)c1ccc(/C=N/NC(=O)c2ccco2)cc1,1,0,111,130*,-9,-7,102,6,104
CCC(=O)Nc1ccccc1C(=O)OCC(=O)c1cccc2ccccc12,-11,9,79,68*[inhibitor],-22,22,99,-9,100
COc1ccccc1CNC(=O)COC(=O)Cc1ccc(Cl)cc1,13,-8,115,107,-15,-5,.,.,.
O=C1C(Nc2ccccc2)=C(NS(=O)(=O)c2ccccc2)C(=O)c2ccccc21,0,6,106,139*,-39,25,96,-7,92
CCOc1ccc2nc(C)cc(C(=O)O)c2c1,-23,3,-7.0*[inhibitor],0.0*[inhibitor],4,-24,120,12,100
CCCC1CC(C(=O)NC(C(C)Cl)C2OC(SC)C(O)C(O)C2O)N(C)C1 (centres undefined),5,-1,109,102,-4,-7,.,.,.
CCOc1cc(CNCCSc2nnnn2C)cc(Br)c1OCc1ccccc1F,11,-53,136*,106,12,19,135,17,108
O=C1C=C(Nc2ccccc2)C(=O)c2ccccc21,1,15,103,111,-152,17,.,.,.
CCOc1cc(CNCCO)cc(Br)c1OCc1ccc(Cl)cc1Cl,51*,-50,212*,115,56*,38,204,58,110
CCOC(=O)N1CCN(C(=O)c2ccc3c(=O)n(-c4ccc(F)cc4)c(=S)[nH]c3c2)CC1,-21,7,0.0*[inhibitor],1.0*[inhibitor],9,2,94,-1,87
SMILES,MEKK2 mut-MEK5,PREPL inh,MEKK2 WT-MEK5,MEKK3 PB1 HTS,UBC13 polyUb,Apaf1 inhib,MEKK2wt confirm,MEKK2mut-MEK5,MEKK3 confirm
O=C1CCN(C(=O)Nc2cccc(Cl)c2)N1,2,8,102,100,-19,9,.,.,.
O=C(Nc1ccc(O)cc1)/C(=C\c1ccncc1)NC(=O)c1ccccc1,-5,5,94,100,-9,0,.,.,.
CC(=O)Nc1ccc(S(=O)(=O)N2CCN(Cc3cccc([N+](=O)[O-])c3)CC2)cc1,-1,10,98,99,2,6,.,.,.
O=Cc1cc(Cl)ccc1OCCN1CCC(Cc2ccccc2)CC1,10,3,140*,110,11,9,132,22,109
O=C(CSC1=NCCS1)c1ccc(Cl)cc1,129*,0,282*,115,14,-12,104,-6,102
CC(=O)Nc1ccc(S(=O)(=O)NCc2ccc(C)cc2)cc1,7,-5,122,126*,8,2,97,-3,95
C#CCOCCOCCOCCNc1nc(N2CCN(C(=O)C([C@@H](C)CC)n3cc(C(N)CO)nn3)CC2)nc(N2CCN(C(=O)C([C@@H](C)CC)n3cc(C(N)COC(=O)C(F)(F)F)nn3)CC2)n1 (some centres undefined),9,16,130,106,30,22,.,.,.
O=C(Nc1nnc(-c2ccncc2)o1)c1ccccc1F,19,4,112,129*,5,-4,99,-5,104
COc1ccccc1N1CCN(S(=O)(=O)c2ccccc2)CC1,-4,3,96,94,5,-10,.,.,.
Cc1[nH]c2ccccc2c1/C=N/n1cnnc1,-1,8,98,98,3,1,.,.,.
Cc1cccc(NC(=O)CCc2nnc3ccc(N4CCC(C)CC4)nn23)n1,8,-5,106,103,-4,-1,.,.,.
Cc1ccc(NC(=O)CSC2=C(C#N)C(c3ccc4c(c3)OCO4)CC(=O)N2)cc1C (centres undefined),-6,8,85,81*[inhibitor],22,3,96,-6,97
CCn1c(SCC(=O)N/N=C/C(C)=C/c2ccco2)nnc1-c1ccccc1,2,17,99,104,-16,16,.,.,.
COc1ccc(OC)c(Nc2c3c(nc4ccccc24)CCC3)c1,-1,18,107,103,-2,5,.,.,.
Cc1nnc(NC(=O)CCC(=O)NC2CCCCCCC2)s1,-3,12,98,94,-2,1,.,.,.
CN1CCN(c2nc(-c3ccccc3)nc(-c3ccccc3)c2C#N)CC1,22,4,146*,116,13,16,122,10,100
